Reference: PubChem BioAssay AID588510 (Broad Institute, 2011)
Active and inactive are the calls of the source. How the calls were made is not given here.

Target: Protein LANA1 (Human herpesvirus 8 type P (isolate GK18)) (UniProt Q9QR71)
Assay: LANA–nucleosome binding inhibitors, dose response, orthogonal assay, biochemical, ELISA, dry powder samples (AID 588510)
Conditions: GST-LANA 1-23 binding to nucleosomes, ELISA 450 nm; series mostly up to 50 µM
In short: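 System: Purified nucleosomes plus GST-LANA 1-23 peptide | Quantity: Nucleosomes 1.5 µg per well | Medium: Milk-blocked nucleosome-coated wells | Also added: GST-LANA 1-23, 7.5 µg/mL | Doses: Pinned compound, dose series | Schedule: Compound plus GST-LANA 90 min 4 °C, substrate 30 min RT | Signal: Colorimetric ELISA, anti-GST and secondary antibodies, absorbance 450 nm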

Sequence of Protein LANA1 (Human herpesvirus 8 type P (isolate GK18)) (Q9QR71 whole entry, looked up): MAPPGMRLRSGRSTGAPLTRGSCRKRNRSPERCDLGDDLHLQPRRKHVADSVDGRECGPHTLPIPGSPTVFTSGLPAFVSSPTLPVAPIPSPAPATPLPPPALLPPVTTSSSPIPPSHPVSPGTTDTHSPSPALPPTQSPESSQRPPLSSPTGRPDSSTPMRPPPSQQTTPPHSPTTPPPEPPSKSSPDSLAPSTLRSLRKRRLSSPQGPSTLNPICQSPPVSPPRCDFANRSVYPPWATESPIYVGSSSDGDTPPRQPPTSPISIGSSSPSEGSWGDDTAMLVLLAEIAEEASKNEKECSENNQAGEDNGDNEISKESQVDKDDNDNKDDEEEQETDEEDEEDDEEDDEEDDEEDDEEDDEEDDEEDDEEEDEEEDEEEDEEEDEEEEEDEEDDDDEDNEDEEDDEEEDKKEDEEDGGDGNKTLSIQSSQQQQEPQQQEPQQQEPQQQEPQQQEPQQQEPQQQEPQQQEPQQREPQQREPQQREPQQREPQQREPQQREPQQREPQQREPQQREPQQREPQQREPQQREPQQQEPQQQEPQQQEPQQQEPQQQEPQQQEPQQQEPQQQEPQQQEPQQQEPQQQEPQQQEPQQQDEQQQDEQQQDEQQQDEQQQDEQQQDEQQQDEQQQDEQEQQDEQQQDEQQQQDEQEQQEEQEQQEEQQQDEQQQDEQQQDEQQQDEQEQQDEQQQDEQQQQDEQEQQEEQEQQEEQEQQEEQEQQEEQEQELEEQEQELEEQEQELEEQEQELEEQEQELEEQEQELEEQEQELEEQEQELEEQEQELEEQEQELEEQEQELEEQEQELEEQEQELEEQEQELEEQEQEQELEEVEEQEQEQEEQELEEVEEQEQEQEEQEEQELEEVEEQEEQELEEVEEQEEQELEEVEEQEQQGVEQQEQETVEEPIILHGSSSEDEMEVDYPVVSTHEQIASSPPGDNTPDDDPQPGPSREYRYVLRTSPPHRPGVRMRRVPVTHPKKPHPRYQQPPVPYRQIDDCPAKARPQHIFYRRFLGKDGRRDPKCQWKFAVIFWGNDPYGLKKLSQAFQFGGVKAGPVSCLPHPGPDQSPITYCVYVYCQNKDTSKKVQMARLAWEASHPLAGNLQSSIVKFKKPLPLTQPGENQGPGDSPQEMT

outcome, inactive:
CC(C)(C)C1(C)OC(=O)C(=Cc2ccc(OCC(=O)Nc3ccccc3)cc2)C(=O)O1 (stereo not drawn)
Cc1ccc(Cl)cc1N1CCN(C(=O)C2CCN(S(C)(=O)=O)CC2)CC1
COc1ccc(C2C=C(c3ccc(Br)cc3)Nc3nc(NS(C)(=O)=O)nn32)cc1 (stereo not drawn)
COc1ccc2ccccc2c1C(O)c1nccn1C (stereo not drawn)
O=S(=O)(Nc1cc(Cl)ccc1N1CCOCC1)c1ccccc1Cl
CC(=O)Nc1cccc(N)c1
CC1Cc2ccccc2N1C(=O)CSc1ncccn1 (stereo not drawn)
O=C(CCCN1C(=O)c2cccc3cccc(c23)C1=O)N1CCN(c2ccccc2)CC1
CC(=O)Nc1ccc(-c2cn3ccsc3n2)cc1
Cc1cc(C)cc(NS(=O)(=O)c2ccc3c(c2)C(C)(C)C(=O)N3C)c1
Clc1ccc(-c2nnc3sc(-c4ccc(Br)o4)nn23)cc1
Cc1cccc(N2C(=O)c3cccc4c(N(C)CCO)ccc(c34)C2=O)c1
Cc1cc(C)c2nc(C(F)(F)F)nc(NCCCN3CCCC3=O)c2c1
